Source: ChEMBL document CHEMBL4699573, “Design, Synthesis, and Pharmacological Evaluation of Analogues Derived from the PLEV Tetrapeptide as Protein-Protein Interaction Modulators of Voltage-Gated Sodium Channel 1.6” (J Med Chem, 2020)
The source made the active and inactive calls. The rule behind the calls is not given here. Residues, ends and D or L forms follow the SMILES beside them. *: point of attachment. Adamantane1carbonyl = O=C(C12CC3CC(CC(C3)C1)C2)*; Fmoc = O=C(OCC1c2ccccc2-c2ccccc21)*; Benzoyl(4-F) = O=C(c1ccc(F)cc1)*; Piperazinyl(4-Me) = CN1CCN(*)CC1; Morpholide = C1CN(*)CCO1; Cbz = O=C(OCc1ccccc1)*; NHBn = c1ccc(CN*)cc1; NHCH2CH2OH = OCCN*; X2 = C1O[C@@H]1CO*; OtBu = CC(C)(C)O*; NEt2 = CCN(CC)*; X1 = C#CCO*

How the values were obtained:
[1] = test system: HEK293; experiment: Modulation of recombinant human FGF141b (1 to 252 residues)-recombinant human Nav1.6 C-terminal tail (1763 to 1976 residues) protein-protein interaction expressed in HEK293 cells assessed as relative luminescence value at 50 uM measured at 2 mins interval for 20 mins by split-luciferase complementation assay relative to control; type: cell-based; conditions: time min 2-20
Outline: (§1)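 Double-stable HEK293 line expressing CLuc-FGF14 and CD4-Nav1.6-C-tail-NLuc, kept on G418 and puromycin. Cells seeded for 24 h, then given compound for 1 h in serum-free, phenol red-free DMEM/F12 with a final 0.5% DMSO: 50 μM for screening, 0.25–100 μM over eight concentrations for dose-response; n = 4. D-luciferin added and read every 2 min for 20 min at 37 °C. Peak luminescence expressed as percent of per-plate DMSO mean (n = 32). IC50 from four-parameter nonlinear fit. At least 3 experiments.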

[2] = target: T1, Sodium channel protein type 8 subunit alpha (Homo sapiens, UniProt Q9UQD0); experiment: Binding affinity to human recombinant Nav1.6 C-terminal domain expressed in Escherichia coli BL21 assessed as dissociation constant by SPR analysis
Outline: (§2)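 Biacore T100 runs with FGF14 (17,896 RU) or Nav1.6 C-tail (6,800 RU) amine-coupled on CM5 at pH 5.5. Compounds at 0.195–200 μM in PBS, 0.005% Tween-20, 2% DMSO; 50 μL/min at 25 °C. 120 s association, 150 s dissociation, DMSO calibration, blank subtraction. Rates from a Langmuir 1:1 fit; KD averages the kinetic and steady-state values. At least duplicate experiments.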
Target sequence in this assay (Q9UQD0 whole entry, the tested form may be a part): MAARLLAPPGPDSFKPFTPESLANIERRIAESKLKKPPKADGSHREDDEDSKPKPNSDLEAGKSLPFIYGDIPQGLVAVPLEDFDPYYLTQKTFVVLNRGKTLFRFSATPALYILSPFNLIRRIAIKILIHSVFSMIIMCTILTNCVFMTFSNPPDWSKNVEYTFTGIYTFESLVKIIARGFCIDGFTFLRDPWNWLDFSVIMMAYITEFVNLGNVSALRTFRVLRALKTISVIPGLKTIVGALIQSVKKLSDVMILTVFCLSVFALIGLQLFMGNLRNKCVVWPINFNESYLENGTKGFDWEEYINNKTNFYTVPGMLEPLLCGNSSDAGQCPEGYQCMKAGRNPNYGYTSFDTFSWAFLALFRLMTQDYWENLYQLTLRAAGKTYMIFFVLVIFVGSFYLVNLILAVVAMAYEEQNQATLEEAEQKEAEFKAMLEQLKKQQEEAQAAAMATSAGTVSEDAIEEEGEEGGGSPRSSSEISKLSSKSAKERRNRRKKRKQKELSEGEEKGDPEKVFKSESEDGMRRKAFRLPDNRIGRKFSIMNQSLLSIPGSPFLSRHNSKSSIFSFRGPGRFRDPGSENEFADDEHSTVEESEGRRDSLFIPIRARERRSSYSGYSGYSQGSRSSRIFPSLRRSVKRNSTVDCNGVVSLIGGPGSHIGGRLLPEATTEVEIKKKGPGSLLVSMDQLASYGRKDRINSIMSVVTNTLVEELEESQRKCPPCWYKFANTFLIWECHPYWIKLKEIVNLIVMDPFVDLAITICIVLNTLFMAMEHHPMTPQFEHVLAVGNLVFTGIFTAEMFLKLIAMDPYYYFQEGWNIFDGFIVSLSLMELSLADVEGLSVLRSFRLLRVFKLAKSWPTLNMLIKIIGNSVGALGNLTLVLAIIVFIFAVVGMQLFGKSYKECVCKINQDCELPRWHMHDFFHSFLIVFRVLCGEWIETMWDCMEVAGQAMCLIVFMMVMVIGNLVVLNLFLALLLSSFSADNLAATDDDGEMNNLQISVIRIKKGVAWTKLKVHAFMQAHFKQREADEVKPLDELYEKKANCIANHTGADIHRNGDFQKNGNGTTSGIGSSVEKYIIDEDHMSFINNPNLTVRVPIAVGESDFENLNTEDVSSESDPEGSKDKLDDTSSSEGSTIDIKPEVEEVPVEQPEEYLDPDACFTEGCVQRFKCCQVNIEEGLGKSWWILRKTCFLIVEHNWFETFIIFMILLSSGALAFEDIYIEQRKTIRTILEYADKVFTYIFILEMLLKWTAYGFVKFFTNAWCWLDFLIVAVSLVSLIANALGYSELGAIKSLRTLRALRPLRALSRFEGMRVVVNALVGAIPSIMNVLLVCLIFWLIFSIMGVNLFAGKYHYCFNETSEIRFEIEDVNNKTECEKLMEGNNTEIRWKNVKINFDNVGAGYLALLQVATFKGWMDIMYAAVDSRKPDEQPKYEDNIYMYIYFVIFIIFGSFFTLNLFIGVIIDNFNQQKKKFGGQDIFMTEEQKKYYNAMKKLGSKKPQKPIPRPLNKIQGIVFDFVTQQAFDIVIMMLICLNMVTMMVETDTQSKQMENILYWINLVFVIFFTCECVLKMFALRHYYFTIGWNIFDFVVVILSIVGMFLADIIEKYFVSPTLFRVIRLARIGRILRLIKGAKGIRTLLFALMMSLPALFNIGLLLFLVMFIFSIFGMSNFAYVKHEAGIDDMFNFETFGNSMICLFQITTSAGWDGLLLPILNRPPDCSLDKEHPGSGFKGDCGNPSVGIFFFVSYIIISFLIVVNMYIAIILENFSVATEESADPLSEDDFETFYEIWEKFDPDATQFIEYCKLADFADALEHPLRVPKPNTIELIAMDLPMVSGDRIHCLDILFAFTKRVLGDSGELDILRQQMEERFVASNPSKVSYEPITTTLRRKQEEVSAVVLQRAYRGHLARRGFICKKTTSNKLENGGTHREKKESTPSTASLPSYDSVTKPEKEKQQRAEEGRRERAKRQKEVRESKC

[3] = target: T2, Fibroblast growth factor 14 (Homo sapiens) (UniProt Q92915); experiment: Binding affinity to human recombinant FGF14 expressed in Escherichia coli BL21 assessed as association rate constant by SPR analysis; conditions: filed as modulator; outline: as §2
T2 sequence (whole entry): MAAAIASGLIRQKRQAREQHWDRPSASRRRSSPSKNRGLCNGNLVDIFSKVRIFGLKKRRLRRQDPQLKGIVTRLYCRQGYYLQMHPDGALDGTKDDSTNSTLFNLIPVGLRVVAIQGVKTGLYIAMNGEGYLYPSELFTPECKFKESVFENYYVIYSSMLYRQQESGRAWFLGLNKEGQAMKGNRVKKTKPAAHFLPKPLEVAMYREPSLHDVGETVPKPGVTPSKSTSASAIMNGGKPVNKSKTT

[4] = Modulation of recombinant human FGF141b (1 to 252 residues)-recombinant human Nav1.6 C-terminal tail (1763 to 1976 residues) protein-protein interaction expressed in HEK293 cells measured at 2 mins interval for 20 mins by split-luciferase complementation assay; type: cell-based; outline: as §1
[5] = test system: HEK293; experiment: Inhibition of full-length Photinus pyralis luciferase transfected in HEK293 cells at 25 uM incubated for 1 hrs by split-luciferase complementation assay; type: cell-based
Outline: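 HEK293 cells transfected with full-length Photinus pyralis luciferase, then treated 1 h with 25 μM compound (n = 4) or 0.5% DMSO (n = 32). Luminescence read after D-luciferin addition, as in the LCA, normalized to per-plate DMSO controls. One-way ANOVA with Dunnett's test.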

[6] = target: T1, Sodium channel protein type 8 subunit alpha; experiment: Binding affinity to human recombinant Nav1.6 C-terminal domain expressed in Escherichia coli BL21 assessed as dissociation rate constant by SPR analysis; conditions: filed as modulator; outline: as §2
Target sequence in this assay (Q9UQD0 whole entry, looked up, the tested form may be a part): as the sequence (Q9UQD0 whole entry, the tested form may be a part) above

[7] = target: T2, Fibroblast growth factor 14 (Homo sapiens); experiment: Binding affinity to human recombinant FGF14 expressed in Escherichia coli BL21 assessed as assessed as induction of protein denaturation by measuring change in melting temperature at 50 uM by fluorescent dye based thermal shift assay; conditions: filed as modulator
[8] = test system: HEK293; experiment: Modulation of recombinant human FGF141b (1 to 252 residues)-recombinant human Nav1.6 C-terminal tail (1763 to 1976 residues) protein-protein interaction expressed in HEK293 cells measured at 2 mins interval for 20 mins by split-luciferase complementation assay relative to control; type: cell-based; conditions: filed as modulator, time min 2-20; outline: as §1
[9] = target: T3, Fibroblast growth factor 14 (Homo sapiens, UniProt Q92915); experiment: Binding affinity to human recombinant FGF14 expressed in Escherichia coli BL21 assessed as dissociation constant by SPR analysis; outline: as §2
T3 sequence (Q92915 whole entry): T2 sequence (whole entry)

[10] = target: T1, Sodium channel protein type 8 subunit alpha; experiment: Binding affinity to human recombinant Nav1.6 C-terminal domain expressed in Escherichia coli BL21 assessed as assessed as induction of protein denaturation by measuring change in melting temperature at 10 uM by fluorescent dye based thermal shift assay; conditions: filed as modulator, dose 50.0 µM
Target sequence in this assay (Q9UQD0 whole entry, looked up, the tested form may be a part): as the sequence (Q9UQD0 whole entry, the tested form may be a part) above

[11] = target: T1, Sodium channel protein type 8 subunit alpha; experiment: Binding affinity to human recombinant Nav1.6 C-terminal domain expressed in Escherichia coli BL21 assessed as association rate constant by SPR analysis; conditions: filed as modulator; outline: as §2
Target sequence in this assay (Q9UQD0 whole entry, looked up, the tested form may be a part): as the sequence (Q9UQD0 whole entry, the tested form may be a part) above

[12] = test system: HEK293; experiment: Cytotoxicity against HEK293 cells assessed as reduction in cell viability measured after 18 hrs by celltiter-blue assay; conditions: human, hek293, 18 h

SMILES | Activity [1] [%] | inhibition [5] | Activity [12] | also measured
CCN(CC)C(=O)[C@@H](NC(=O)[C@H](CCC(=O)OC(C)(C)C)NC(=O)[C@H](CC(C)C)NC(=O)[C@@H]1CCCN1C(=O)OCc1ccccc1)C(C)C (Cbz-PLE(OtBu)V-NEt2) | 92.3 |  |  | 
CC(C)C[C@H](NC(=O)[C@@H]1CCCN1C(=O)OCc1ccccc1)C(=O)N[C@@H](CCC(=O)OC(C)(C)C)C(=O)N[C@H](C(N)=O)C(C)C (Cbz-PLE(OtBu)V-NH2) | 112 |  |  | 
C#CCOC(=O)[C@@H](NC(=O)[C@H](CCC(=O)OC(C)(C)C)NC(=O)[C@H](CC(C)C)NC(=O)[C@@H]1CCCN1C(=O)C12CC3CC(CC(C3)C1)C2)C(C)C (Adamantane1carbonyl-PLE(OtBu)V-X1) |  | inactive | Non-Toxic | Kd [2]: > 200 µM; K [3]: 2.58 10^4/M/s; IC50 [4]: 13.8 µM; K [6]: 1.45 10^-3/s; ΔTm [7]: -1.85 °C; Efficacy [8]: 96.6%; Kd [9]: 14.7 µM; ΔTm [10]: -0.15 °C; K [11]: 1.26 10^5/M/s; Activity ([1]; filed as modulator): 5.1%
CC(C)C[C@H](NC(=O)[C@@H]1CCCN1C(=O)OCc1ccccc1)C(=O)N[C@@H](CCC(=O)OC(C)(C)C)C(=O)N[C@H](C(=O)NCc1ccccc1)C(C)C (Cbz-PLE(OtBu)V-NHBn) | 134 | inactive | Non-Toxic | 
CNC(=O)[C@@H](NC(=O)[C@H](CCC(=O)OC(C)(C)C)NC(=O)[C@H](CC(C)C)NC(=O)[C@@H]1CCCN1C(=O)OCc1ccccc1)C(C)C (Cbz-PLE(OtBu)V-NHMe) | 103 |  |  | 
CC(C)C[C@H](NC(=O)[C@@H]1CCCN1C(=O)OCc1ccccc1)C(=O)N[C@@H](CCC(=O)OC(C)(C)C)C(=O)N[C@H](C(=O)N1CCN(C)CC1)C(C)C (Cbz-PLE(OtBu)V-{Piperazinyl(4-Me)}) | 54.2 |  |  | 
CC(C)C[C@H](NC(=O)[C@@H]1CCCN1C(=O)C12CC3CC(CC(C3)C1)C2)C(=O)N[C@@H](CCC(=O)OC(C)(C)C)C(=O)N[C@H](C(=O)OC[C@@H]1CO1)C(C)C (Adamantane1carbonyl-PLE(OtBu)V-X2) |  | inactive | Non-Toxic | IC50 [4]: 25.1 µM; Efficacy [8]: 91.4%; Activity ([1]; filed as modulator): 13.1%
COC(=O)[C@@H](NC(=O)[C@H](CCC(=O)OC(C)(C)C)NC(=O)[C@H](CC(C)C)NC(=O)[C@@H]1CCCN1C(=O)OCc1ccccc1)C(C)C (Cbz-PLE(OtBu)V-OMe) |  | inactive | Non-Toxic | IC50 [4]: 22.4 µM; Efficacy [8]: 93.3%; Activity ([1]; filed as modulator): 39.8%
CC(C)C[C@H](NC(=O)[C@@H]1CCCN1C(=O)OCc1ccccc1)C(=O)N[C@@H](CCC(=O)OC(C)(C)C)C(=O)N[C@H](C(=O)N1CCOCC1)C(C)C (Cbz-PLE(OtBu)V-Morpholide) | 72 |  |  | 
CC(C)C[C@H](NC(=O)[C@@H]1CCCN1)C(=O)N[C@@H](CCC(=O)OC(C)(C)C)C(=O)N[C@H](C(N)=O)C(C)C (H-PLE(OtBu)V-NH2) | 114 |  |  | 
CC(C)C[C@H](NC(=O)[C@@H]1CCCN1C(=O)c1ccc(F)cc1)C(=O)N[C@@H](CCC(=O)OC(C)(C)C)C(=O)N[C@H](C(N)=O)C(C)C ({Benzoyl(4-F)}-PLE(OtBu)V-NH2) |  | inactive | Non-Toxic | 
COC(=O)[C@@H](NC(=O)[C@H](CCC(=O)OC(C)(C)C)NC(=O)[C@H](CC(C)C)NC(=O)[C@@H]1CCCN1C(=O)OCC1c2ccccc2-c2ccccc21)C(C)C (Fmoc-PLE(OtBu)V-OMe) | 76.9 |  |  | 
CC(C)C[C@H](NC(=O)[C@@H]1CCCN1C(=O)OCc1ccccc1)C(=O)N[C@@H](CCC(=O)OC(C)(C)C)C(=O)N[C@H](C(=O)NCCO)C(C)C (Cbz-PLE(OtBu)V-NHCH2CH2OH) | 118 |  |  | 
